The source made the active and inactive calls. The rule behind the calls is not given here.
Columns and labels:
[1] = Half life in Swiss Webster mouse brain at 40 mg/kg, ip by LC-MS/MS analysis; type: ADME, organism-based; settings: in vivo
How it was run: (§1)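 Single i.p. dose of 40 mg/kg in Swiss Webster mice; blood, brain and liver taken at several time points. Tissues homogenized in acetonitrile, centrifuged, spin-filtered, dried and reconstituted, with 4,5-diphenylimidazole as instrument standard. Quantified by LC–MS/MS on a C18 column with a formic acid/MeCN gradient. Mean ± SD (n = 4), fitted to a two-compartment PK model.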

[2] = Half life in Swiss Webster mouse liver at 40 mg/kg, ip by LC-MS/MS analysis; type: ADME, organism-based; settings: in vivo; how it was run: as §1
[3] = Cmax in Swiss Webster mouse liver at 40 mg/kg, ip by LC-MS/MS analysis; type: ADME, organism-based; design: route intraperitoneal, dose 40 mg/kg; how it was run: as §1
[4] = tested on: DU-145; test: Cytotoxicity against human DU-145 cells assessed as reduction in cell viability at 50 uM incubated for 48 hrs by MTT assay; type: functional
How it was run: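 DU145 cells in DMEM with 10% FBS were seeded at 14 000 cells/well and allowed to adhere for 24 h. Test agents were diluted from 10 mM DMSO stocks (100, 50, 25 µM; 10, 5, 1.25 nM) and applied in triplicate for 48 h at 37 °C, 5% CO2, with DMSO as vehicle. Read-out was 250 µg/mL MTT for 4 h, DMSO solubilization, and A570 with 690 nm reference. Values normalized to DMSO.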

[5] = biological target: T1, Histone deacetylase 2 (Homo sapiens, UniProt Q92769); test: Inhibition of recombinant human full-length HDAC2 incubated for 10 mins by Glo-luminescence assay
T1 sequence (Q92769 whole entry): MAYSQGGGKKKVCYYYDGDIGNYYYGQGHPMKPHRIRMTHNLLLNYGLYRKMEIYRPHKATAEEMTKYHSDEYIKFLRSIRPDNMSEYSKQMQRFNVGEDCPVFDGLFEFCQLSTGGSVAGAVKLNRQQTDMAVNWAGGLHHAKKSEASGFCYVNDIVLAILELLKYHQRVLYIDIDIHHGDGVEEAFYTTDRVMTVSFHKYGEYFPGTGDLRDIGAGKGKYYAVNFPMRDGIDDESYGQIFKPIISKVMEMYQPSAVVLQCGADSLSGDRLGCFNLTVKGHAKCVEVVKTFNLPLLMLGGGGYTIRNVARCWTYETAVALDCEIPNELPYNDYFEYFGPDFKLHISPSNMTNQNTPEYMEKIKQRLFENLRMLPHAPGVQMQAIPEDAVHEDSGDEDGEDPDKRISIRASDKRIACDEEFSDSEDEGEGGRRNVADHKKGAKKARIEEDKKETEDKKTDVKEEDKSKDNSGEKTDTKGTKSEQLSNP
How it was run: (§2)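 Compounds were serially diluted and incubated with enzyme for 10 min. HDAC-Glo I/II substrate/developer was then added, and luminescence read after 40 min at 23 °C. IC50 from four-parameter fits from two independent titrations, mean ± SD.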

[6] = biological target: T1, Histone deacetylase 2; test: Inhibition of HDAC2 in human DU-145 cells assessed as increase in histone H3 acetylation after 24 hrs by immunofluorescence microscopy; type: cell-based
[7] = biological target: Histone deacetylase 3 (Homo sapiens, UniProt O15379); test: Inhibition of HDAC3 in human DU-145 cells assessed as increase in histone H3 acetylation after 24 hrs by immunofluorescence microscopy; type: cell-based
Histone deacetylase 3, sequence (O15379 whole entry): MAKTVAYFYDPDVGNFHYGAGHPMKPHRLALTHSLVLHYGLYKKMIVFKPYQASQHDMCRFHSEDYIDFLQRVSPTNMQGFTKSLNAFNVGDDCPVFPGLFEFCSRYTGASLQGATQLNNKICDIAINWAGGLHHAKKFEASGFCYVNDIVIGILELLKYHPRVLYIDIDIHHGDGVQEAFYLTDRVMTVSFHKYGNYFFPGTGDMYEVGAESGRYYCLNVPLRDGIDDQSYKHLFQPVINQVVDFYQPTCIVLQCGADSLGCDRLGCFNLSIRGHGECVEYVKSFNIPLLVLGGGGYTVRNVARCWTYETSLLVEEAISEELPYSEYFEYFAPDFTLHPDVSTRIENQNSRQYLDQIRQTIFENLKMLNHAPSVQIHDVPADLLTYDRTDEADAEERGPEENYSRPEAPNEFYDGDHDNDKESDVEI

[8] = biological target: T2, Histone deacetylase 8 (Homo sapiens, UniProt Q9BY41); test: Inhibition of HDAC8 in human DU-145 cells assessed as increase in histone H3 acetylation after 24 hrs by immunofluorescence microscopy; type: cell-based
T2 sequence (Q9BY41 whole entry): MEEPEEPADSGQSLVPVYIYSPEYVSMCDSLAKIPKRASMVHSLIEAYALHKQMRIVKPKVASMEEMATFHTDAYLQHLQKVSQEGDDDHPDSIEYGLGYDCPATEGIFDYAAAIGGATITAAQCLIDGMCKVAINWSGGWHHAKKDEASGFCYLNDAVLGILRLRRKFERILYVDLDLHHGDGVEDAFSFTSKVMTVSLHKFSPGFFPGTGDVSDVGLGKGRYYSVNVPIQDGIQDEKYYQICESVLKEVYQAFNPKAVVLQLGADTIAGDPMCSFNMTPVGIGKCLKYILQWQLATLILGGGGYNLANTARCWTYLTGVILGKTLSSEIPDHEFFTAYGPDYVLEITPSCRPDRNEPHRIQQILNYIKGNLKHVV

[9] = AUC in Swiss Webster mouse brain at 40 mg/kg, ip by LC-MS/MS analysis; type: ADME, organism-based; design: dose 40 mg/kg; settings: in vivo; how it was run: as §1
[10] = biological target: T1, Histone deacetylase 2; test: Inhibition of recombinant human full-length HDAC2 preincubated for 20 mins with DTT followed by enzyme addition and measured after 10 mins by Glo-luminescence assay; how it was run: as §2
[11] = Elimination rate in Swiss Webster mouse liver at 40 mg/kg, ip by LC-MS/MS analysis; type: ADME, organism-based; how it was run: as §1
[12] = Tmax in Swiss Webster mouse liver at 40 mg/kg, ip by LC-MS/MS analysis; type: ADME, organism-based; how it was run: as §1
[13] = biological target: Histone deacetylase (Homo sapiens) (UniProt Q13547+O15379+Q9UBN7+Q92769+Q9UQL6+Q8WUI4+Q9BY41+Q96DB2+P56524+Q9UKV0+Q969S8); test: Inhibition of HDAC in human DU-145 cells assessed as increase in histone H3 acetylation after 24 hrs by immunofluorescence microscopy; type: cell-based
How it was run: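 Cells were fixed in 4% PFA and permeabilized in TBS-T/BSA. Staining used anti-acetyl-H3 (Lys9/Lys14) at 1:2000, an AlexaFluor 488 secondary and DAPI. At least five random fields were imaged by fluorescence microscopy; three independent experiments.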

[14] = Drug uptake in BALB/c mouse brain at 40 mg/kg, ip measured upto 60 mins by mass spectroscopy analysis; type: ADME, organism-based; settings: in vivo, 1 h
How it was run: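 BALB/c mice received 40 mg/kg i.p. Retro-orbital blood was collected under isoflurane, then liver and whole brain after CO2 euthanasia, at 10, 30 and 60 min. Acetonitrile extracts were spin-filtered with 4,5-diphenylimidazole as instrument standard and analysed by LC–MS/MS.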

[15] = Elimination rate in Swiss Webster mouse brain at 40 mg/kg, ip by LC-MS/MS analysis; type: ADME, organism-based; how it was run: as §1
[16] = tested on: Mus musculus; test: Cognitive enhancing effect in C57BL/6 mouse assessed as enhanced object recognition memory consolidation at 20 to 40 mg/kg, ip measured after 48 hrs; type: functional, organism-based; settings: dose 20-40 mg/kg
How it was run: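 Male C57BL/6 mice trained to 30 s of total exploration of two identical objects (20 min maximum). Immediately afterwards they received one i.p. injection at 5 mL/kg in 100% DMSO (20, 30 or 40 mg/kg); vehicle DMSO, NaBu 600 mg/kg in saline. Object placement (moved object) tested at 24 h and object recognition (novel object) at 48 h. Time with that object compared to chance (15 s) by one-sample t-test.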

[17] = Toxicity in ip dosed BALB/c mouse assessed as maximum tolerated dose measured after 2 weeks; type: organism-based; settings: in vivo, 336 h
How it was run: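 Healthy BALB/c mice, compound in 20% DMSO/saline, single i.p. dose. One mouse each at 200, 100 and 50 mg/kg, then 25, 12.5 and 6.25 mg/kg if needed, repeated until a tolerated dose was found. Last test repeated once. Mice weighed daily for 8 days; euthanized at >20% weight loss or overt toxicity. Morbidity/mortality followed over 2 weeks; triplicate experiments.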

[18] = biological target: Histone deacetylase 1 (Homo sapiens, UniProt Q13547); test: Inhibition of HDAC1 in human DU-145 cells assessed as increase in histone H3 acetylation after 24 hrs by immunofluorescence microscopy; type: cell-based
Histone deacetylase 1, sequence (Q13547 whole entry): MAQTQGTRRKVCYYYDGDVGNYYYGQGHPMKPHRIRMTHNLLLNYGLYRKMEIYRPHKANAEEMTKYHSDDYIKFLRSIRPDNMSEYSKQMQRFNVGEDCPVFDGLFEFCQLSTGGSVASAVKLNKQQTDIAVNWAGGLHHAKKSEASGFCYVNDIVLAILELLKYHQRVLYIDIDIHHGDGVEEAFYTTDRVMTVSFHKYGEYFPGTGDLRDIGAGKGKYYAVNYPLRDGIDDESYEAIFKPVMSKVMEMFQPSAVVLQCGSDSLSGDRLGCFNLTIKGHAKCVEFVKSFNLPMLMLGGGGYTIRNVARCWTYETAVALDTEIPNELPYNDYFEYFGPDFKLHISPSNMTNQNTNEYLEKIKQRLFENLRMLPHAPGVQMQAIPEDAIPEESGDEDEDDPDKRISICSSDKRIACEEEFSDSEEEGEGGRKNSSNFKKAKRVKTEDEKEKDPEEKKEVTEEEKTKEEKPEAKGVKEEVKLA

CC(C)(C)OC(=O)CC(O)/C=C/CCSSCC/C=C/C(O)CC(=O)OC(C)(C)C (stereo not drawn)
t1/2 [1]: 13.4 min
t1/2 [2]: 41 min
Cmax [3]: 530 ng/g
inhibition at 50 µM [4]: 50%
IC50 [5]: 100 µM
IC50 [6]: 10 µM
IC50 [7]: 8 µM
IC50 [8]: 11 µM
AUC [9]: 2019 ng·min/g
IC50 [10]: 10 µM
k el [11]: 0.000283 s⁻¹
Tmax [12]: 10 min
inhibition [13]: Dose-Dependent Effect
Drug uptake [14]: Active
k el [15]: 0.000867 s⁻¹
Activity [16]: inactive
MTD [17]: > 200 mg/kg
IC50 [18]: 8.7 µM

Source: ChEMBL document CHEMBL5046273, “Development of a Novel, Small-Molecule Brain-Penetrant Histone Deacetylase Inhibitor That Enhances Spatial Memory Formation in Mice” (J Med Chem, 2022)
